Measurements pooled from the literature.
Lines come from different studies, so protocols differ.

`CC(C)(Oc1cccc(N2CCC[C@@H](C(=O)N(Cc3ccc(-c4cn[nH]c4)cc3)C3CC3)C2)c1)C(=O)N1CCNCC1.Cl` gave a clearance of 44.2 mL/min/kg (male C57BL/6 mouse, plasma; intravenous, 1 mg/kg).
For `CC[C@H](C)[C@@H]1NC(=O)[C@@](C)(NC(=O)[C@H](CCCNC(=N)N)NC(=O)[C@H](CC(C)C)NC(=O)[C@@H](NC(=O)[C@H](CCC(N)=O)NC(=O)[C@H](CC(C)C)NC(C)=O)[C@@H](C)O)CCCC=CCCC[C@@](C)(C(=O)N[C@@H](CC(C)C)C(=O)N[C@@H](Cc2ccc3ccccc3c2)C(N)=O)NC(=O)[C@H](CCCNC(=N)N)NC(=O)[C@H](CCC(N)=O)NC1=O`, the clearance was 0.662 mL/min/kg (male BALB/c mouse, plasma; intravenous, 5 mg/kg).
`NC(=S)NN=Cc1ncccc1N` gave a clearance of 13.8 mL/min/kg (female C57BL/6 mouse, plasma; intravenous, 20 mg/kg).
`CN(C)c1ccc(-c2cc(=O)c3ccc(O)c(O)c3o2)cc1` gave a clearance of 168 mL/min/kg (mouse, plasma; intravenous, 1 mg/kg).
The clearance of `CNC(=O)c1cc(OC)cc2c(N3CCc4c(cc(Cn5ccnc5)cc4-c4cn(C)nc4C(F)(F)F)C3=O)ccnc12` is reported as 15 mL/min/kg (male CD-1 mouse, plasma; intravenous, 3 mg/kg).
`OC[C@H]1O[C@@H](c2ccc(Cl)c(Cc3ccc(O[C@H]4CCOC4)cc3)c2)[C@H](O)[C@@H](O)[C@@H]1O` has a clearance of 51.6 mL/min/kg (CD-1 mouse, plasma; intravenous, 5 mg/kg).
The clearance of `CC(F)(F)CN1Cc2cc(C(F)(F)F)ncc2C2=CN=C(NCc3c(F)ccc4c3CCO4)N3C=NC(C1=O)C23` (stereo not shown) is reported as 0.39 mL/min/kg (male CD-1 mouse, plasma; intravenous, 2 mg/kg).
The clearance of `COc1nc(-c2cc(C)c(N[C@@H](C)c3ccc(F)cc3)nn2)ccc1-n1cnc(C)c1` is reported as 3.9 mL/min/kg (male CD-1 mouse, plasma; intravenous, 1 mg/kg, single dose).
The clearance of `Cc1c(Br)cc(NC(=O)C(c2ccccc2)S(=O)(=O)O)cc1Br` (stereo not shown) is reported as 34.9 mL/min/kg (CD-1 mouse, blood; intravenous, 2 mg/kg).
For `Cc1noc(C)c1-c1ccc2nc(-c3cnn(CC(C)(C)O)c3)nc(N3CCOC[C@@H]3c3ccccc3)c2c1`, the clearance was 7.3 mL/min/kg (CD-1 mouse, plasma; intravenous, 2 mg/kg).
`C=C(C[C@H](N)C(=O)O)C(=O)NCc1ccc(F)cc1` has a clearance of 29.4 mL/min/kg (male CD-1 mouse, plasma; intravenous, 2.5 mg/kg).
With `Cc1c(Br)cc(NC(=O)NS(=O)(=O)O)cc1Br` the clearance was 5.65 mL/min/kg (CD-1 mouse, blood; intravenous, 2 mg/kg).
The clearance of `NCC1CCN(c2nc(-c3ccncc3)nc3sc4c(c23)CCCC4)CC1` is reported as 38 mL/min/kg (female CD-1 mouse, plasma; intravenous, 10 mg/kg).
`CNCCN(C)c1cc(C#N)cc(CCc2cc(C)cc(N)n2)c1` gave a clearance of 21 mL/min/kg (male BALB/c mouse, brain; intravenous, 2 mg/kg).
The clearance of `CC(C)(C)c1ccc(O)c(CN(Cc2cc(C(C)(C)C)ccc2O)C2CCC(NC(N)=O)CC2)c1` (stereo not shown) is reported as 32.3 mL/min/kg (male C57BL/6 mouse, plasma; oral, 10 mg/kg, single dose).
With `CCc1cc(C(=O)NC)c2nccc(N3CCc4c(cc(Cn5ccnc5)cc4-c4cn(C)nc4C(F)(F)F)C3=O)c2c1` the clearance was 12 mL/min/kg (male CD-1 mouse, plasma; intravenous, 3 mg/kg).
`O=C1C2N=CN3C(NCc4c(F)ccc5c4CCO5)=NC=C(c4cnc(C(F)(F)F)cc4CN1CC(F)F)C23` (stereo not shown) has a clearance of 0.59 mL/min/kg (male CD-1 mouse, plasma; intravenous, 2 mg/kg).
The clearance of `O=C(Nc1ccc(Cl)c(Cl)c1)c1ccc(N2CCNCC2)c([N+](=O)[O-])c1` is reported as 53.5 mL/min/kg (male mouse, plasma; oral, 10 mg/kg).
`Cc1ccc2cncc(N3CCc4c(cc(Cn5ccnc5)cc4-c4cn(C)nc4C(F)(F)F)C3=O)c2c1` gave a clearance of 16 mL/min/kg (male CD-1 mouse, plasma; intravenous, 3 mg/kg).
